Tested on: MS2 coat protein
Test: apparent Kd, MS2 coat protein; higher = weaker binding; RNA-MaP array
Method in brief: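 Apparent Kd values come from the median of binding-curve fits to single clusters. To obtain them, designed RNAs transcribed on an Illumina sequencing chip from sequenced DNA templates were incubated at room temperature with fluorescently labeled MS2 coat protein at 1.5 nM to 3 μM, with or without input ligand, for 0.8–1.5 h at the lowest and 10–20 min at the highest concentrations. Designs measured on fewer than 10 clusters were excluded.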

[1] = designed as: OFF switch for flavin mononucleotide, no ligand
[2] = ligand present: flavin mononucleotide, designed as: OFF switch for flavin mononucleotide
[3] = designed as: OFF switch for tryptophan, no ligand
[4] = ligand present: tryptophan, designed as: OFF switch for tryptophan
[5] = designed as: ON switch for flavin mononucleotide, no ligand
[6] = ligand present: flavin mononucleotide, designed as: ON switch for flavin mononucleotide

Sequence: AAAUGGACGGCAGGAUAUGGACAAGGAAUAUUACCAGAAGGGCCCUAAUGCUCAUACAUGAGGAUCACCCAUGUUGUAAUCAAU
- apparent Kd [1]: 0.0178 µM
- apparent Kd [2]: 0.0127 µM

Sequence: CCUCACGAAAUCGAUGAAAGCAUGUGGCACCGAGGACCGGUACGGCCGCCACUCGCAUCCACACAUGAGGAUCACCCAUGUAAGA
- apparent Kd [3]: 0.0393 µM
- apparent Kd [4]: 0.0516 µM

Sequence: UAUUCUGACACAGAUACCAGUCAAUUCCGUGGCAAGUGCUACAUGAGGAUCACCCAUGUCGACCCUUGGCAGCUGAAGAGAUACA
- apparent Kd (designed as: OFF switch for theophylline, no ligand): 0.0121 µM
- apparent Kd (ligand present: theophylline, designed as: OFF switch for theophylline): 0.0141 µM

Sequence: UAGGAUCAAGUAGGAUAUGUAGAACGGCUUUGUACAGAAGGACUAGUACAUGAGGAUCACCCAUGUUAGGGUACCUCUAAGGCA
- apparent Kd [2]: 0.198 µM

Sequence: UCAGAAAGAUAGGACCUACAUGAGGAUCACCCAUGUUGCUGUAGAAGGUGCCGUGCCAUCGUGAGCAAGGAUAUACCGAUAUGG
- apparent Kd [1]: 0.0226 µM
- apparent Kd [2]: 0.0158 µM

Sequence: GGAAGCUCCUUGAGACAUGAGGAUCACCCAUGUGCCAUUCCGAGAAGGUAGACUGGACGAGAGGCUAAGGAUAUCGGCGCGCUC
- apparent Kd [1]: 0.0167 µM
- apparent Kd [2]: 0.0156 µM

Sequence: GCAUGACAUGAGGAUCACCCAUGUGAAUUGUAGGAAGGAUAUAAUACUUGAUCCGCUGUCUUAGAAGGUCCAUAAU
- apparent Kd [5]: 0.0286 µM
- apparent Kd [6]: 0.0196 µM

Sequence: AUGCAACAUGAGGAUCACCCAUGUGGUGAUACCAGUCGACAAGUAGACCCUUGGCAGCACAGCCGAUAUCGAGAGAGAUUUUUGG
- apparent Kd (designed as: ON switch for theophylline, no ligand): 0.487 µM
- apparent Kd (ligand present: theophylline, designed as: ON switch for theophylline): 0.65 µM

Sequence: AUAUAGGUAGGAUAUACAAUGAAUGGGCACCGUAAAACCAUACAUGAGGAUCACCCAUGUAGAAGGACCGGAAG
- apparent Kd [1]: 0.00786 µM
- apparent Kd [2]: 0.0125 µM

Sequence: CUCGCUAAAGUAGGAUAUACACAGACAUGAGGAUCACCCAUGUAACGAUGAACCCUUAUUAGAUGGUAGAAGGACUCAAGGCCG
- apparent Kd [1]: 0.0131 µM

Sequence: AACAAGGAAGGAUAUACAUGAGGAUCACCCAUGUCACUAGGGCCUCCCGCUUCGCUGUGUAGAAGGACCAUGAA
- apparent Kd [1]: 0.00974 µM
- apparent Kd [2]: 0.00889 µM

Sequence: GUUACCAUGUCGGCCGCCACUAACAAGGUUAUGGCAAGUCUACACGACAUGAGGAUCACCCAUGUUAGGACCGGGACCCAUACCC
- apparent Kd [3]: 0.0134 µM
- apparent Kd [4]: 0.014 µM

Sequence: CCGCCACUACAUGAGGAUCACCCAUGUGAACCGUAGAACAUGAGAAGGUGCCUAAAGCUCGAGGGCAAGGAUAUCAACCGCCGC
- apparent Kd [5]: 0.125 µM
- apparent Kd [6]: 0.0975 µM

Sequence: GCGAUAGCUGUCAAGGAUAUGAGGCUGACCACAUGAGGAUCACCCAUGUUUACAACAAAAUAGAUUCAGAAGGUGACAACAAGUAG
- apparent Kd [5]: 0.0803 µM
- apparent Kd [6]: 0.0181 µM

Sequence: ACACCACAGCAGAAGGGUACAUUCUCCACGCGUACAGGAUAUGCGGACUCGGCGUCUCUGACAUGAGGAUCACCCAUGUUUUCU
- apparent Kd [5]: 0.0859 µM
- apparent Kd [6]: 0.0291 µM

Sequence: CCCAAAGACACAUGAGGAUCACCCAUGUUCCGCAAACAAUUGGAGGAUAUGAAGGAACGCAGCAAACAGAAGGCCAUAAAUAGC
- apparent Kd [5]: 0.0168 µM
- apparent Kd [6]: 0.00967 µM

Sequence: AAAUUACGUAAGAAGGCCAUAGGAACUGAAGCAAGCUCGACGACACAUGAGGAUCACCCAUGUCUGGAGGAUAUUAUGAUAUCU
- apparent Kd [5]: 0.0103 µM
- apparent Kd [6]: 0.00964 µM

Sequence: CGCCUAGGGUAUCAGGAUAUGACGGGCAUAACAUGAGGAUCACCCAUGUAAGAGUAGUACAGUUGUCAGAAGGGAUGAUCUAGAAU
- apparent Kd [5]: 0.162 µM
- apparent Kd [6]: 0.0255 µM

Sequence: AUGCAUCUAGGAUAUGCGGUGAUUUACAUGAGGAUCACCCAUGUAGACCACCGGUCUAGAGCAGAAGGAGAUGUGG
- apparent Kd [1]: 0.00517 µM
- apparent Kd [2]: 0.00554 µM

Sequence: AUCUAACAUGAGGAUCACCCAUGUCAGGAUAUUGCAGCCGUAGUAGGUCUAGUUUGUGCAAGAAGGGACAUCUC
- apparent Kd [1]: 0.00955 µM
- apparent Kd [2]: 0.0225 µM

Sequence: CUCUCGGCAGGAUAUCGGCAGAUAAACAUGAGGAUCACCCAUGUGUUCUUAAAAUUCCGUCGAGAAGGGCCGCGAU
- apparent Kd [1]: 0.00468 µM
- apparent Kd [2]: 0.00516 µM

Sequence: AUAUGCGAUUGAGGAUAUAGGGAGAGGCUAACUCUAGAAGGCAAUGUAUGGAAUAGCUUACACAUGAGGAUCACCCAUGUUGCU
- apparent Kd [5]: 0.00973 µM
- apparent Kd [6]: 0.00727 µM

Sequence: AAACGCUAUGCGGCCGCCACUAAGGUUGGCGUCUAUGUCGUUUAAGACAUGAGGAUCACCCAUGUUAGGACCGGGCAUGUCCGCG
- apparent Kd [3]: 0.0212 µM
- apparent Kd [4]: 0.0211 µM

Sequence: CUAUCACAUGAGGAUCACCCAUGUAUGAUAAUCAUAGGAUAUAGUGCCAGCCAUAAUUUACUAGAAGGAUGUUUCU
- apparent Kd [5]: 0.0117 µM
- apparent Kd [6]: 0.0101 µM

Sequence: GUUUUCAAGUCGGCCGCCACUGAUACAAUCCUCACCGGUUCACAUGAGGAUCACCCAUGUUCGCUCAGGACCGGGACCUUCUGUG
- apparent Kd [3]: 0.127 µM
- apparent Kd [4]: 0.108 µM

Sequence: UUGUGGGCGCUUCAGGAUAUCGCAAAAGAAACAUGAGGAUCACCCAUGUGGCCGAAGCAACUGGGCGAGAAGGGAAAGGCCCGAAG
- apparent Kd [5]: 0.0173 µM
- apparent Kd [6]: 0.0141 µM

Sequence: GUCGAAUCCUGAGGAUAUUCAGUGAUGGCUCAGACAUGAGGAUCACCCAUGUUACUCAGUGAGCGGAAGAAGGCAGCCUUCGGG
- apparent Kd [5]: 0.163 µM
- apparent Kd [6]: 0.131 µM

Sequence: GCUCUCCAAGGAUAUUAGGUGUGUUACAUGAGGAUCACCCAUGUUUUCCAAUGAAUCGUCUAAGAAGGUGGCUAUU
- apparent Kd [1]: 0.0143 µM
- apparent Kd [2]: 0.0129 µM

Sequence: CGGUUACAUGAGGAUCACCCAUGUUCCAUGGUUGAAGGAUAUGGCGACGGCGCGUGGGUACCAGAAGGUCAGGCAC
- apparent Kd [5]: 0.026 µM
- apparent Kd [6]: 0.0196 µM

Sequence: UUUCUGUUACAGAAGGGAAGGAAACAUGAGGAUCACCCAUGUCCACGCCGUUUACAUUCGGCCGUUCAGGAUAUGUCAUAUUGA
- apparent Kd [5]: 0.0231 µM
- apparent Kd [6]: 0.017 µM

Sequence: CGCGUGUUCGAGGAUAUGGAACUGAUAUUAGACCCAGAAGGCGAGACAUGAGGAUCACCCAUGUGAGGACUAAC
- apparent Kd [1]: 0.0186 µM
- apparent Kd [2]: 0.0538 µM

Sequence: UCACAGUCCCAGAAGGCCUUGUCAGAUUCAUAAGGAGGAUAUGGAUUACAUGAGGAUCACCCAUGUGAAUACUUACAGAGCAAC
- apparent Kd [5]: 0.0793 µM
- apparent Kd [6]: 0.0154 µM

Sequence: UGACCGUUAAUAGGAUAUGUUCUCUUCCACAUGAGGAUCACCCAUGUAAACUAUUGUGAAACUGGACAGAAGGAUUAAACAUUG
- apparent Kd [1]: 0.0171 µM
- apparent Kd [2]: 0.0141 µM

Sequence: UCCACACAUGAGGAUCACCCAUGUUGACAUUAUUGAGGAUAUCGGAGUGAAGGUUCGGUUCGAGAAGGCAACCAGA
- apparent Kd [5]: 0.0198 µM
- apparent Kd [6]: 0.0148 µM

Sequence: CCGAAUCAAACUGAUAGUCUACAUGAGGAUCACCCAUGUGAAAAGGAUAUCUUUUGAACUGACGAAGAGAAGGUUUUAGAGGGU
- apparent Kd [1]: 0.00777 µM
- apparent Kd [2]: 0.008 µM

Sequence: AGAUAAUCUUGGGAUUUCGUACAUGAGGAUCACCCAUGUCCAGAGGAUAUGCAUAGACAGGCAUCGCAGAAGGCUGGUGAACAG
- apparent Kd [5]: 0.0354 µM
- apparent Kd [6]: 0.0276 µM

Sequence: GUGAAACAUGAGGAUCACCCAUGUCAGGAUAUACUAAUGUCCGCUCGAUUGGACCUGUGUAGAAGGGACUGUGA
- apparent Kd [1]: 0.0127 µM
- apparent Kd [2]: 0.0176 µM

Sequence: GGUCCCAUGCGACAGGAUAUUGGAUGCAGCACAUGAGGAUCACCCAUGUAUACAGUUAUGGAUAACAAGAAGGGUCGCUUUGCAUA
- apparent Kd [5]: 0.0453 µM
- apparent Kd [6]: 0.0152 µM

Sequence: AAUGUAUGUUAGGAUAUGGCCACGGCGAGGGACCCAGAAGGAACCACAUGAGGAUCACCCAUGUAAAAUAUGGA
- apparent Kd [1]: 0.0203 µM
- apparent Kd [2]: 0.0164 µM

Sequence: UCGGACCGAGGAUAUACAGUUCGUGAAGGUAAGAUACACAGACAUGAGGAUCACCCAUGUAGAAGGCGGAGUCC
- apparent Kd [1]: 0.0121 µM
- apparent Kd [2]: 0.0156 µM

Sequence: UUCUACAUGAGGAUCACCCAUGUCCCUGGGACCCUUGCAUCCAGAAGGCACGACUAGAUGGUGUGUGAGGAUAUGGAGGCGCUU
- apparent Kd [1]: 0.162 µM
- apparent Kd [2]: 0.144 µM

Sequence: GUGCGCGUAAAAGGAUAUUCGGAUGAUAGAACUCGAAACUACAUGAGGAUCACCCAUGUCAAGAAGAAGAAGGUUUGGCGAAAU
- apparent Kd [1]: 0.0571 µM
- apparent Kd [2]: 0.0317 µM

— the EternaBench riboswitch data
